≈ marks a conversion by molar mass, not a printed value. Calls of active or inactive are those of the source. No cut-off for these calls is given here.
What was measured:
Escherichia coli = test: Antimicrobial activity against tolc-defecient Escherichia coli BW25113 after 17 hrs by two-fold serial dilution technique; assay type: functional; details: BW25113, 17 h
In short: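 MIC by serial dilution following a CLSI protocol. E. coli BW25113 ΔtolC was grown in M8 medium.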

Caulobacter vibrioides [1] = test: Antimicrobial activity against Caulobacter crescentus CB15N after 17 hrs by two-fold serial dilution technique; assay type: functional
[2] = Solubility of the compound by light scattering fluorescence spectrophotometry; assay type: physicochemical
In short: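 Solubility was measured in M8 medium containing 2% DMSO by a light-scattering assay.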

Caulobacter vibrioides [3] = test: Antimicrobial activity against Caulobacter crescentus CB15N assessed as cell division arrest after the initiation of midcell constriction at MIC after 17 hrs by phase contrast microscopy; assay type: functional, organism-based
In short: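 C. crescentus CB15N cells were incubated with compound for 17 h, then imaged to score cell-division phenotype at the midcell constriction stage.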

Shigella boydii = test: Antimicrobial activity against clinical isolates of Shigella boydii by serial dilution technique; assay type: functional
In short: (§1)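 Clinical pathogenic isolates were tested for growth inhibition in M8 medium.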

Klebsiella aerogenes = test: Antimicrobial activity against clinical isolates of Enterobacter aerogenes by serial dilution technique; assay type: functional; in short: as §1
Vibrio cholerae = test: Antimicrobial activity against clinical isolates of Vibrio cholerae by serial dilution technique; assay type: functional
Morganella morganii = test: Antimicrobial activity against clinical isolates of Morganella morganii by serial dilution technique; assay type: functional; in short: as §1
Acinetobacter baumannii = test: Antimicrobial activity against clinical isolates of Acinetobacter baumannii by serial dilution technique; assay type: functional; in short: as §1
Klebsiella pneumoniae = test: Antimicrobial activity against clinical isolates of Klebsiella pneumoniae by serial dilution technique; assay type: functional; in short: as §1
Salmonella typhimurium = test: Antimicrobial activity against clinical isolates of Salmonella typhimurium by serial dilution technique; assay type: functional, Salmonella enterica subsp. enterica serovar Typhimurium; details: Salmonella enterica; in short: as §1
Caulobacter vibrioides [4] = test: Bacteristatic activity against Caulobacter crescentus CB15N assessed as inhibition of cell growth at 2.5 to 20 uM by plate reader analysis; assay type: functional, organism-based

SMILES	MIC (Escherichia coli) [µM]	MIC (Caulobacter vibrioides [1]) [µM]	solubility kinetic [2] [µM]	Activity (Caulobacter vibrioides [3])	further results
Cc1nc2ccccc2n1CCC(=O)N/N=C/c1ccc(N(C)C)c2ccccc12	> 50	> 20			
Cc1nc2ccccc2n1CCC(=O)NNCc1c(O)ccc2ccccc12	50 (≈ 18.7 µg/mL)	40 (≈ 15 µg/mL)			
CN(C)Cc1nc2ccccc2n1CCC(=O)N/N=C/c1c(O)ccc2ccccc12	12.5 (≈ 5.19 µg/mL)	5 (≈ 2.08 µg/mL)	90 (≈ 37.4 µg/mL)		
Cc1nc2ccncc2n1CCC(=O)N/N=C/c1c(O)ccc2ccccc12	25 (≈ 9.34 µg/mL)	10 (≈ 3.73 µg/mL)			
[N-]=[N+]=NCc1nc2ccccc2n1CCC(=O)N/N=C/c1c(O)ccc2ccccc12	12.5 (≈ 5.17 µg/mL)	5 (≈ 2.07 µg/mL)	20 (≈ 8.27 µg/mL)	Active	
Cc1nc2ccccc2n1CCCC(=O)N/N=C/c1c(O)ccc2ccccc12	10 (≈ 3.86 µg/mL)	5 (≈ 1.93 µg/mL)	120 (≈ 46.4 µg/mL)	Active	
C=CCOc1ccc2ccccc2c1/C=N/NC(=O)CCn1c(C)nc2ccccc21	> 50	> 20			
O=C(CCn1cnc2ccccc21)N/N=C/c1c(O)ccc2ccccc12	12.5 (≈ 4.48 µg/mL)	7.5 (≈ 2.69 µg/mL)	30 (≈ 10.8 µg/mL)	Active	
Cc1nc2ccccc2n1CCC(=O)N/N=C/c1ccccc1F	> 50	> 20			
O=C(CCn1c(C(F)(F)F)nc2ccccc21)N/N=C/c1c(O)ccc2ccccc12	> 50	7.5 (≈ 3.2 µg/mL)	30 (≈ 12.8 µg/mL)		
Cc1nc2cnccc2n1CCC(=O)N/N=C/c1c(O)ccc2ccccc12	12.5 (≈ 4.67 µg/mL)	5 (≈ 1.87 µg/mL)	90 (≈ 33.6 µg/mL)	Active	
Cc1nc2ccccc2n1CCC(=O)N/N=C/c1cccc2ccccc12	50 (≈ 17.8 µg/mL)	> 20			
Cc1nc2ccccc2n1CC(=O)N/N=C/c1c(O)ccc2ccccc12	25 (≈ 8.96 µg/mL)	5 (≈ 1.79 µg/mL)	20 (≈ 7.17 µg/mL)		
Cc1nc2ccccc2n1CCC(=O)N/N=C/c1c(O)ccc2cc(O)ccc12	12.5 (≈ 4.86 µg/mL)	5 (≈ 1.94 µg/mL)			
C/C(=N\NC(=O)CCn1c(C)nc2ccccc21)c1c(O)ccc2ccccc12	> 50	> 20			
Cc1nc2ccccc2n1CCC(=O)N/N=C/c1c(O)ccc2ccccc12	12.5 (≈ 4.66 µg/mL)	5 (≈ 1.86 µg/mL)	20 (≈ 7.45 µg/mL)	Active	MIC (Shigella boydii): 50 µM (≈ 18.6 µg/mL); MIC (Klebsiella aerogenes): 50 µM (≈ 18.6 µg/mL); MIC (Vibrio cholerae): 6 µM (≈ 2.23 µg/mL); MIC (Morganella morganii): > 50 µM; MIC (Acinetobacter baumannii): 50 µM (≈ 18.6 µg/mL); MIC (Klebsiella pneumoniae): > 50 µM; MIC (Salmonella typhimurium): 50 µM (≈ 18.6 µg/mL)
Cc1nc2cc(Cl)ccc2n1CCC(=O)N/N=C/c1c(O)ccc2ccccc12	7.5 (≈ 3.05 µg/mL)	5 (≈ 2.03 µg/mL)	210 (≈ 85.4 µg/mL)	Active	Activity (Caulobacter vibrioides [4]): Active
COc1ccc2ccccc2c1/C=N/NC(=O)CCn1c(C(F)(F)F)nc2ccccc21	> 50	> 20			
COc1ccc2ccccc2c1/C=N/NC(=O)CCn1c(C)nc2ccccc21	> 50	> 20			
Cc1nc2ccccc2n1CCC(=O)N/N=C/c1ccc(F)c2ccccc12	> 50	> 20			
Cc1nc2ccccc2n1CCC(=O)N/N=C/c1ccc(O)c2ccccc12	> 50	> 20			
Cc1nc2cc(Cl)c(Cl)cc2n1CCC(=O)N/N=C/c1c(O)ccc2ccccc12	6.3 (≈ 2.78 µg/mL)	3.8 (≈ 1.68 µg/mL)	90 (≈ 39.7 µg/mL)	Active	MIC (Shigella boydii): 25 µM (≈ 11 µg/mL); MIC (Klebsiella aerogenes): 12 µM (≈ 5.3 µg/mL); MIC (Vibrio cholerae): 3 µM (≈ 1.32 µg/mL); Activity (Caulobacter vibrioides [4]): Active; MIC (Morganella morganii): > 50 µM; MIC (Acinetobacter baumannii): 50 µM (≈ 22.1 µg/mL); MIC (Klebsiella pneumoniae): 50 µM (≈ 22.1 µg/mL); MIC (Salmonella typhimurium): 25 µM (≈ 11 µg/mL)
Cc1nccn1CCC(=O)N/N=C/c1c(O)ccc2ccccc12	12.5 (≈ 4.03 µg/mL)	7.5 (≈ 2.42 µg/mL)	10 (≈ 3.22 µg/mL)	Active	
CC(=O)Oc1ccc2ccccc2c1/C=N/N(C(C)=O)C(=O)CCn1c(C)nc2ccccc21	50 (≈ 22.8 µg/mL)	> 40			
Cc1nc2ccccc2n1CCC(=O)N/N=C/c1ccccc1O	50 (≈ 16.1 µg/mL)	15 (≈ 4.84 µg/mL)			

Source: ChEMBL document CHEMBL2429825, “Structure-activity studies of divin: an inhibitor of bacterial cell division” (ACS Med Chem Lett, 2013)
